High-throughput results as filed in PubChem.
HUVEC prolif 384: inhibitors of human endothelial cell proliferation; HUVEC proliferation, CellTiter-Glo luminescence, 72 h; hits give low values; viability, % at 10 µM (by protocol); actives 1.1% (n = 86,000);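 active = viability at or below 30%; inactive = viability above 30%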;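 note: 100% = median luminescence of DMSO-only cell control wells on each plate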
HCT116 PTEN-null: suppresses growth of cells with PTEN deletion; viability, % at 10 µM; actives 1.2% (n = 140,000); HCT116 PTEN-null viability, CellTiter-Glo, 60 h; hits give low values;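 active = viability at or below a set limit, 4 SD under the median of all tested compounds, cut at about 3.7% in these data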;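 note: PTEN knockout HCT116 line with beta catenin targeted HCT116 as companion control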
Lung fibro prol: blocks proliferation of human lung fibroblasts; LL 47 human lung fibroblast viability, ATP luminescence; hits give low values; viability, % at 10 µM; actives 1.1% (n = 85,000); AID 719;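 active = viability at or below 50% in the single dose screen; inactive = viability above 50%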;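 note: compound exposure lasted 72 h before the ATP readout; 100% = median luminescence of untreated cell-only wells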
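Test system: LL 47 human lung fibroblasts; Quantity: 1,150 cells/well; Buffer or medium: IMEM plus 15% FBS; Dosing: tenfold compound dosing solution, DMSO at 0.1%; Timing: overnight cell rest, 72 h compound treatment at 37 °C; Detection: ATP-based CellTiter-Glo luminescent readout; Read-out basis: viability percentage against median untreated-cell control; Controls: cell-only wells, no compound.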
bCat KO growth: beta-catenin-lacking colon tumor cell growth suppression; HCT116 beta-catenin knockout viability, CellTiter-Glo, 60 h; hits give low values; viability, % at 10 µM; actives 1.5% (n = 140,000); AID 818;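 active = viability at or under a set limit, the compound median less 4 SD, cut at about 6% in these data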;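 note: 0% = Hyamine 1622 control at 20 µM and 100% = untreated cell control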
H69AR inhibit: growth inhibitors of human H69AR lung tumor cells; H69AR lung tumor viability, ATP luminescence, 72 h; hits give low values; viability, % at 10 µM; actives 6% (n = 85,000);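 active = viability at or below 40%; inactive = viability above 40%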;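 note: multidrug resistant small cell line overexpressing MRP-1 efflux transporter; 100% = mean luminescence of untreated control wells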
* = called active by the depositor; nt = no result shown. Shown is part of a subset that was picked to be rich in hits.

SMILES	HUVEC prolif 384	HCT116 PTEN-null	Lung fibro prol	bCat KO growth	H69AR inhibit
Cc1ccccc1Oc1cc(-n2ncc(Cl)c(Cl)c2=O)ncn1	nt	1.9*	nt	1.6*	nt
COc1ccc(CC(=O)NCc2cn3ccsc3n2)cc1	102	98	98	92	1.0*
COc1cc(S(=O)(=O)N2CCC(c3nc4ccccc4s3)CC2)ccc1S(=O)(=O)NC1CCCC1	86	76	100	76	74
O=Cc1cnc(N2CCOCC2)nc1	nt	95	nt	94	nt
Cc1ccc(Cl)cc1NC1=C/C(=N\S(=O)(=O)c2cccs2)c2ccccc2C1=O	nt	1.1*	nt	1.6*	nt
CCOc1ccc(-c2nnn(CC(=O)Nc3ccccc3OC)n2)cc1OCC	42	99	78	116	11*
CN1C2C=C3C(C#N)=C(N)C(C#N)(C#N)[C@@H](c4cccs4)C3C1CC2 (some centres undefined)	94	93	90	94	75
COc1ccc2[nH]c(=O)c(CN(C3CCCCC3)C(c3nnnn3Cc3ccco3)C(C)C)cc2c1 (centres undefined)	56	47	39*	50	96
Cc1cccc(-n2nnnc2SCC(=O)c2cc(C)n(Cc3ccco3)c2C)c1	49	99	nt	96	7.3*
COc1cc(C(=O)Nc2c(C)cc(C)cc2C)c([N+](=O)[O-])cc1OC	nt	91	nt	98	nt
COc1ccc(C2=Nn3c(nnc3-c3ccncc3)SC2)cc1OC	nt	25	nt	37	nt
CC(=O)c1c(C)[nH]c(C(=O)OCCCCN2C(=O)c3ccccc3C2=O)c1C	79	50	90	53	88
COC(=O)/C(=C/Nc1cccc2ccccc12)[N+](=O)[O-]	74	87	92	90	27*
S=c1[nH]nc(-c2ccc3c(c2)OCO3)n1-c1ccccc1	nt	94	nt	99	nt
CCOC(=O)CN1C(=O)C(O)(CC(=O)c2ccco2)c2ccccc21 (centres undefined)	108	72	100	79	26*
Cn1c(O)c(C(C#N)=C2N=c3ccccc3=N2)c2ccccc21	50	74	74	86	14*
O=c1cc(CN2CCN(c3ccccc3F)CC2)c2cc(O)c(-c3ccccc3)cc2o1	nt	73	nt	83	nt
Cc1ccc(C2NNC(=O)C2NC(=O)c2ccccc2)cc1 (centres undefined)	nt	93	nt	101	nt
CSc1cccc(NC(=O)Nc2ccc(Cl)cc2)c1	97	63	94	62	86
CCOc1cc2nc(-c3ccc(OC)c(OC)c3)nc(N3CC(C)OC(C)C3)c2cc1OC (centres undefined)	nt	88	nt	91	nt
CC1=C(C)C(=O)NC(Nc2nc(C)c3cc(C)cc(C)c3n2)N1 (centres undefined)	24*	nt	14*	nt	24*
N#Cc1ccc(-c2ccc(F)cc2)nc1SCC(=O)Nc1sc2c(c1C#N)CCC2	nt	49	nt	46	nt
Cc1nn(C(C)C(=O)NNC(=S)Nc2ccc(F)cc2)c(C)c1[N+](=O)[O-] (centres undefined)	nt	99	nt	98	nt
COc1ccc(-c2nc(Cn3c(SCc4ccc(C)cc4)nc4ccncc43)c(C)o2)cc1OC	73	75	93	71	19*
CCOc1cccc2cc(C(=O)Nc3nccs3)c(=O)oc12	nt	92	nt	95	nt
SMILES	HUVEC prolif 384	HCT116 PTEN-null	Lung fibro prol	bCat KO growth	H69AR inhibit
CCOC(=O)c1ccc2c(c1)nc(COc1ccc3ccccc3c1)n2CC	78	77	99	78	24*
Cc1ccc(S(=O)(=O)CCc2nc3ccccc3n2CCC#N)cc1	100	16	113	19	14*
O=C(/C=C/c1cn(CC(O)CN2CCCCCC2)c2ccccc12)c1cccs1 (centres undefined)	nt	1.9*	nt	1.2*	nt
CCOC(=O)c1cn(-c2nc(-c3ccc(Cl)cc3)cs2)c2c(F)c(N3CC(C)OC(C)C3)c(F)cc2c1=O (centres undefined)	nt	87	nt	96	nt
CCOC(=O)c1sc(=NC(=O)c2cc(OC)c(OC)c(OC)c2)n(C)c1C	92	13	97	22	11*
O=C1c2ccccc2C(=O)C1c1nccc2ccccc12	nt	8	nt	5.0*	nt
Cc1cc(/C=C2\SC(=Nc3ccc(F)cc3)NC2=O)c(C)n1-c1ccc(S(N)(=O)=O)cc1	nt	2.8*	nt	10	nt
CN(C)c1ncnc2c1ncn2C1OC(CO)C(O)C1O (centres undefined)	15*	4	41*	5.2*	6.8*
Cc1cc(N2CCN(C(=O)c3ccco3)CC2)n2nc(C)c(-c3ccc(Cl)cc3)c2n1	34	nt	50	nt	16*
